Results from different studies.
Lines come from different studies, so protocols differ.
CDK4: Cyclin-dependent kinase 4 (CDK4, Homo sapiens, UniProt P11802)
REN: Renin (REN, Homo sapiens, UniProt P00797)
Maoa: Amine oxidase [flavin-containing] A (Maoa, Rattus norvegicus, UniProt P21396)

| SMILES | target | assay | conditions | inhibition [%] |
| --- | --- | --- | --- | --- |
| COc1cc(Nc2ncc(F)c(Nc3ccc4c(n3)NC(=O)C(C)(C)O4)n2)cc(OC)c1OC | Serine/threonine-protein kinase DCLK1 (DCLK1, Homo sapiens, UniProt O15075) | binding | 10 µM | 59 |
| C#Cc1n[nH]c2c(-c3cn(C(C)c4ccccn4)c(=O)[nH]c3=O)cc(F)cc12 (stereo not drawn) | Tyrosine-protein kinase Fer (FER, Homo sapiens, UniProt P16591) | enzyme activity, inhibitor | 1 µM | 6.8 |
| CCOC(=O)[C@H]1Cc2c(cc([N+](=O)[O-])cc2[N+](=O)[O-])[C@H](O)[C@]12C(=O)Nc1c(F)cccc12 | CDK4 | cell-free assay, inhibitor, TR-FRET | 1 µM | 32.6 |
| N=C(N)c1ccc2cc(OC(=O)c3ccc(N=C(N)N)cc3)ccc2c1 | REN | enzyme activity, inhibitor | 10 µM | 45 |
| CCOC(=O)[C@H]1Cc2c(cc([N+](=O)[O-])cc2[N+](=O)[O-])[C@@H](O)[C@@]12C(=O)Nc1cc(Cl)ccc12 | CDK4 | cell-free assay, inhibitor, TR-FRET | 1 µM | 61.2 |
| CC(C)C[C@H](NC(=O)[C@H](Cc1ccccc1)NC(=O)c1cnccn1)B(O)O | Chymotrypsinogen A (Bos taurus, UniProt P00766) | enzyme activity, inhibitor | 33 µM | 53 |
| C[C@H](C(=O)N[C@H]1COc2ccccc2[C@@H]1S(C)(=O)=O)c1ccc(F)cc1 | REN | enzyme activity, inhibitor | 10 µM | -2 |
| COCCCOc1cc(C[C@@H](C[C@H](N)[C@@H](O)C[C@H](C(=O)NCC(C)(C)C(N)=O)C(C)C)C(C)C)ccc1OC | REN | enzyme activity, inhibitor | 100 pM | 0 |
| CCOC(=O)[C@H]1Cc2c(cc([N+](=O)[O-])cc2[N+](=O)[O-])[C@H](O)[C@]12C(=O)Nc1ccc(C)cc12 | CDK4 | cell-free assay, inhibitor, TR-FRET | 1 µM | 27.1 |
| Cc1ncc(C)n2nc(/C=C/c3nc(N4CCCC4)cc(N4CCOCC4)n3)nc12 | Maoa | ligand displacement | 10 µM | 2 |
| CCOC(=O)[C@H]1Cc2c(cc([N+](=O)[O-])cc2[N+](=O)[O-])[C@@H](O)[C@@]12C(=O)Nc1cc(Br)ccc12 | CDK4 | cell-free assay, inhibitor, TR-FRET | 1 µM | 59 |
| CN(C)C(=O)COC(=O)Cc1ccc(OC(=O)c2ccc(NC(=N)N)cc2)cc1 | REN | enzyme activity, inhibitor | 10 µM | 1 |
| CCOC(=O)[C@H]1Cc2c(cc([N+](=O)[O-])cc2[N+](=O)[O-])[C@@H](O)[C@@]12C(=O)Nc1ccc(Cl)cc12 | CDK4 | cell-free assay, inhibitor, TR-FRET | 1 µM | 70.2 |
| Cn1cc(-c2cc(F)cc(N3CCn4c(cc5c4CCCC5)C3=O)c2CO)cc(Nc2ccc(N3CCN(C4COC4)CC3)cn2)c1=O | Serine/threonine-protein kinase 3 (STK3, Homo sapiens, UniProt Q13188) | enzyme activity, inhibitor | 0.1 µM | 13 |
| O=C(Nc1cccnn1)N1CCN([C@@H]2CCOc3cc(C(F)(F)F)ccc32)CC1 | Maoa | cell-free assay | 20 µM | 14 |
